Laboratory results from ChEMBL document CHEMBL3102739, “Synthesis and antiproliferative activity of conformationally restricted 1,2,3-triazole analogues of combretastatins in the sea urchin embryo model and against human cancer cell lines” (Bioorg Med Chem, 2014).

Columns and labels:
MDA-MB-468 = assay: Growth inhibition of human MDA-MB-468 cells after 48 hrs by SRB assay; type: functional; conditions: MDA-MB-468, 48 h
[1] = Growth inhibition of human Hs578T cells after 48 hrs by SRB assay; type: functional; conditions: Hs-578T
BT-549 = assay: Growth inhibition of human BT549 cells after 48 hrs by SRB assay; type: functional; conditions: BT-549, 48 h
MDA-MB-231 = assay: Growth inhibition of human MDA-MB-231 cells after 48 hrs by SRB assay; type: functional; conditions: MDA-MB-231, 48 h
DU-145 = assay: Growth inhibition of human DU145 cells after 48 hrs by SRB assay; type: functional; conditions: DU-145, 48 h
MCF7 = assay: Growth inhibition of human MCF7 cells after 48 hrs by SRB assay; type: functional; conditions: MCF7, 48 h
[2] = Growth inhibition of human UO31 cells after 48 hrs by SRB assay; type: functional; conditions: UO-31, 48 h
PC-3 = assay: Growth inhibition of human PC3 cells after 48 hrs by SRB assay; type: functional; conditions: PC-3, 48 h
[3] = Growth inhibition of human RXF393 cells after 48 hrs by SRB assay; type: functional; conditions: RXF 393, 48 h
SN12C = assay: Growth inhibition of human SN12C cells after 48 hrs by SRB assay; type: functional
ACHN = assay: Growth inhibition of human ACHN cells after 48 hrs by SRB assay; type: functional
CAKI-1 = assay: Growth inhibition of human CAKI-1 cells after 48 hrs by SRB assay; type: functional; conditions: CAKI-1, 48 h
786-0 = assay: Growth inhibition of human 786-0 cells after 48 hrs by SRB assay; type: functional; conditions: 786-0, 48 h
A498 = assay: Growth inhibition of human A498 cells after 48 hrs by SRB assay; type: functional; conditions: A498, 48 h
SK-OV-3 = assay: Growth inhibition of human SKOV3 cells after 48 hrs by SRB assay; type: functional; conditions: SK-OV-3, 48 h
[4] = Growth inhibition of human NCI-ADR-RES cells after 48 hrs by SRB assay; type: functional
OVCAR-8 = assay: Growth inhibition of human OVCAR8 cells after 48 hrs by SRB assay; type: functional; conditions: OVCAR-8, 48 h
[5] = Growth inhibition of human OVCAR4 cells after 48 hrs by SRB assay; type: functional; conditions: OVCAR-4, 48 h
[6] = Growth inhibition of human OVCAR5 cells after 48 hrs by SRB assay; type: functional; conditions: OVCAR-5, 48 h
OVCAR-3 = assay: Growth inhibition of human OVCAR3 cells after 48 hrs by SRB assay; type: functional; conditions: OVCAR-3, 48 h
IGROV-1 = assay: Growth inhibition of human IGROV1 cells after 48 hrs by SRB assay; type: functional; conditions: IGROV-1, 48 h
[7] = Growth inhibition of human UACC257 cells after 48 hrs by SRB assay; type: functional; conditions: UACC-257, 48 h
UACC-62 = assay: Growth inhibition of human UACC62 cells after 48 hrs by SRB assay; type: functional; conditions: UACC-62, 48 h
SK-MEL-5 = assay: Growth inhibition of human SK-MEL-5 cells after 48 hrs by SRB assay; type: functional; conditions: SK-MEL-5, 48 h
SK-MEL-28 = assay: Growth inhibition of human SK-MEL-28 cells after 48 hrs by SRB assay; type: functional; conditions: SK-MEL-28, 48 h
MDA-MB-435 = assay: Growth inhibition of human MDA-MB-435 cells after 48 hrs by SRB assay; type: functional; conditions: MDA-MB-435, 48 h
M14 = assay: Growth inhibition of human M14 cells after 48 hrs by SRB assay; type: functional; conditions: M14, 48 h
SNB-75 = assay: Growth inhibition of human SNB75 cells after 48 hrs by SRB assay; type: functional; conditions: SNB-75, 48 h
[8] = Growth inhibition of human SF539 cells after 48 hrs by SRB assay; type: functional; conditions: SF-539, 48 h
SNB-19 = assay: Growth inhibition of human SNB19 cells after 48 hrs by SRB assay; type: functional; conditions: SNB-19, 48 h
SF-295 = assay: Growth inhibition of human SF295 cells after 48 hrs by SRB assay; type: functional; conditions: SF-295, 48 h
SF-268 = assay: Growth inhibition of human SF268 cells after 48 hrs by SRB assay; type: functional; conditions: SF-268, 48 h
SW-620 = assay: Growth inhibition of human SW620 cells after 48 hrs by SRB assay; type: functional; conditions: SW-620, 48 h
KM12 = assay: Growth inhibition of human KM12 cells after 48 hrs by SRB assay; type: functional; conditions: KM12, 48 h
HT-29 = assay: Growth inhibition of human HT-29 cells after 48 hrs by SRB assay; type: functional; conditions: HT-29, 48 h
HCT-15 = assay: Growth inhibition of human HCT15 cells after 48 hrs by SRB assay; type: functional; conditions: HCT-15, 48 h
[9] = Growth inhibition of human HCC2998 cells after 48 hrs by SRB assay; type: functional; conditions: HCC 2998, 48 h
HCT-116 = assay: Growth inhibition of human HCT116 cells after 48 hrs by SRB assay; type: functional; conditions: HCT-116, 48 h
COLO 205 = assay: Growth inhibition of human COLO205 cells after 48 hrs by SRB assay; type: functional; conditions: COLO 205, 48 h
NCI-H522 = assay: Growth inhibition of human NCI-H522 cells after 48 hrs by SRB assay; type: functional; conditions: NCI-H522, 48 h
NCI-H460 = assay: Growth inhibition of human NCI-H460 cells after 48 hrs by SRB assay; type: functional; conditions: NCI-H460, 48 h
NCI-H322M = assay: Growth inhibition of human NCI-H322M cells after 48 hrs by SRB assay; type: functional
NCI-H226 = assay: Growth inhibition of human NCI-H226 cells after 48 hrs by SRB assay; type: functional; conditions: NCI-H226, 48 h
HOP-62 = assay: Growth inhibition of human HOP62 cells after 48 hrs by SRB assay; type: functional; conditions: HOP-62, 48 h
A549 = assay: Growth inhibition of human A549 cells after 48 hrs by SRB assay; type: functional; conditions: A549, 48 h
RPMI-8226 = assay: Growth inhibition of human RPMI8226 cells after 48 hrs by SRB assay; type: functional; conditions: RPMI-8226, 48 h
SR = assay: Growth inhibition of human SR cells after 48 hrs by SRB assay; type: functional
MOLT-4 = assay: Growth inhibition of human MOLT4 cells after 48 hrs by SRB assay; type: functional; conditions: MOLT-4, 48 h
K562 = assay: Growth inhibition of human K562 cells after 48 hrs by SRB assay; type: functional; conditions: K562, 48 h
CCRF-CEM = assay: Growth inhibition of human CCRF-CEM cells after 48 hrs by SRB assay; type: functional
HL-60(TB) = assay: Growth inhibition of human HL-60(TB) cells after 48 hrs by SRB assay; type: functional; conditions: HL-60, 48 h
Paracentrotus lividus [10] = assay: Antimitotic activity against sea urchin embryo free-swimming blastula model assessed as embryo spinning compound treated at 8 to 10 hrs post-fertilization measured after 0.25 to 20 hrs; type: functional, Blastula stage
Paracentrotus lividus [11] = assay: Antimitotic activity against sea urchin embryo model assessed as cleavage arrest of fertilized egg compound treated at 8 to 20 mins post-fertilization and 45 to 55 mins prior to first mitotic cycle completion measured 2.5 to 5.5 hrs post-fertilization; type: functional
How it was run: (§1)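 Fertilized eggs are exposed 8–20 min after fertilization to 2-fold decreasing concentrations. Stocks are 10 mM in DMSO, then diluted 10-fold in 95% EtOH; final DMSO is at most 0.05% and EtOH at most 1%. Embryos are kept as a monolayer, up to 2000 embryos/mL, in filtered seawater at room temperature. The value is the threshold concentration giving cleavage alteration, embryo death before hatching or full mitotic arrest. Duplicates were run.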

Paracentrotus lividus [12] = assay: Antimitotic activity against sea urchin embryo model assessed as cleavage alteration of fertilized egg compound treated at 8 to 20 mins post-fertilization and 45 to 55 mins prior to first mitotic cycle completion measured 2.5 to 5.5 hrs post-fertilization; type: functional; how it was run: as §1

COc1ccc(-c2cnnn2-c2cc(OC)c3c(c2)OCO3)cc1
GI50 (MDA-MB-468): 0.062 µM
GI50 [1]: 0.154 µM
GI50 (BT-549): 0.16 µM
GI50 (MDA-MB-231): 0.135 µM
GI50 (DU-145): 0.232 µM
GI50 (MCF7): 0.047 µM
GI50 [2]: 0.692 µM
GI50 (PC-3): 0.15 µM
GI50 [3]: 0.157 µM
GI50 (SN12C): 0.486 µM
GI50 (ACHN): 0.607 µM
GI50 (CAKI-1): 0.098 µM
GI50 (786-0): 0.363 µM
GI50 (A498): 0.049 µM
GI50 (SK-OV-3): 0.271 µM
GI50 [4]: 0.038 µM
GI50 (OVCAR-8): 0.284 µM
GI50 [5]: 4.17 µM
GI50 [6]: 0.374 µM
GI50 (OVCAR-3): 0.053 µM
GI50 (IGROV-1): 0.123 µM
GI50 [7]: 74.9 µM
GI50 (UACC-62): 0.072 µM
GI50 (SK-MEL-5): 0.235 µM
GI50 (SK-MEL-28): 0.725 µM
GI50 (MDA-MB-435): 0.022 µM
GI50 (M14): 0.061 µM
GI50 (SNB-75): 0.119 µM
GI50 [8]: 0.095 µM
GI50 (SNB-19): > 100 µM
GI50 (SF-295): 0.073 µM
GI50 (SF-268): 0.611 µM
GI50 (SW-620): 0.056 µM
GI50 (KM12): 0.06 µM
GI50 (HT-29): 0.04 µM
GI50 (HCT-15): 0.045 µM
GI50 [9]: 0.258 µM
GI50 (HCT-116): 0.064 µM
GI50 (COLO 205): 0.053 µM
GI50 (NCI-H522): 0.021 µM
GI50 (NCI-H460): 0.055 µM
GI50 (NCI-H322M): 0.673 µM
GI50 (NCI-H226): 4.67 µM
GI50 (HOP-62): 0.125 µM
GI50 (A549): 0.088 µM
GI50 (RPMI-8226): 0.253 µM
GI50 (SR): 0.041 µM
GI50 (MOLT-4): 0.122 µM
GI50 (K562): 0.041 µM
GI50 (CCRF-CEM): 0.132 µM
GI50 (HL-60(TB)): 0.051 µM
EC (Paracentrotus lividus [10]): 0.5 µM
EC (Paracentrotus lividus [11]): 0.1 µM
EC (Paracentrotus lividus [12]): 0.01 µM
